mIAP act = mouse IAP activation | muIAP, CDP-Star luminescence, 30 min; hits give high values; 1 = vehicle-only enzyme signal, 0 = enzyme-free wells | activation factor at 10 µM | 0.24% of 330,000 active | AID 2805;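 active = activation factor of at least 2 at 20 µM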
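System: Mouse IAP enzyme | Also added: CDP-Star substrate | Dosing: Compounds dispensed in DMSO | Schedule: 30 min enzyme-substrate-compound incubation at room temperature | Technique: Chemiluminescence readout | Control set: DMSO-only wells and no-enzyme negative control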
bIAP activator = intestinal alkaline phosphatase (bovine) activation; purified bovine IAP, CDP-star luminescence, 30 min; hits give high values; fold of DMSO-control signal, blank-subtracted; 0.17% of 200,000 active; activation factor at 20 µM;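 active = activation factor of 2 or more at 20 µM, a signal rise over negative controls twice the positive control's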
hIAP activ = human IAP activation | AID 2524 | purified human IAP, CDP-Star luminescence, 30 min; hits give high values; 1 = vehicle-only enzyme, 0 = enzyme-free background | activation factor at 10 µM | P09923 | 0.16% of 330,000 active;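 active = activation factor of the enzyme at least 2-fold when tested at 20 µM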
Target sequence (P09923 whole entry, looked up): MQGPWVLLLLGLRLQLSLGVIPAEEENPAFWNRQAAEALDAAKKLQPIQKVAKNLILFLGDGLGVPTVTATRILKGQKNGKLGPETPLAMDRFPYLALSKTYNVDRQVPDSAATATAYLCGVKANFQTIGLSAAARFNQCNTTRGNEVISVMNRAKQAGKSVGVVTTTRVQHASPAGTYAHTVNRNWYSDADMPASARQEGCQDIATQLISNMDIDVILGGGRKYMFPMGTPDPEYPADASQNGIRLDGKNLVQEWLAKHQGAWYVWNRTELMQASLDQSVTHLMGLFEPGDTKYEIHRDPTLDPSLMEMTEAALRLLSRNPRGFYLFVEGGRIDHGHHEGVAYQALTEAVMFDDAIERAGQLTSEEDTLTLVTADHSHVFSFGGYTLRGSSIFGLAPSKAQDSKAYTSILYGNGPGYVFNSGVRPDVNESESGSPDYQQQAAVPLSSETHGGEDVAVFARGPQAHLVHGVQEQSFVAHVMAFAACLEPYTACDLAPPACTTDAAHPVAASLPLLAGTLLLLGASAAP
mIAP inh = mouse IAP inhibition; inhibition, % at 10 µM; AID 2806; purified mouse IAP, CDP-Star luminescence, 30 min; 0.2% of 330,000 active;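 active = inhibition of at least 40% at 10 µM in the primary screen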
bIAP inh = blocks bovine intestinal alkaline phosphatase activity | purified bovine IAP, CDP-star luminescence, 30 min | inhibition, % at 20 µM | 190,000 tested, under 10 active | AID 1019;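 active = over 50% inhibition of intestinal alkaline phosphatase at 20 µM in the single-dose screen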
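Assay system – bovine IAP enzyme · Quantity – bovine IAP at 1/65,000,000 final dilution · Detection – CDP-star luminescence signal · Times – 30 min reaction at room temperature · Also added – CDP-star substrate at 30 µM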
hIAP block = blocks human intestinal alkaline phosphatase. P09923. purified IAP, CDP-Star luminescence, 30 min. inhibition, % at 10 µM. 0.12% of 330,000 active. AID 2544;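 active = inhibition reaching a set limit with compound at 10 µM in the primary screen, cut at about 35% in these data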
mIAP inh confirm = mouse IAP inhibition confirmation; purified mouse IAP, CDP-Star luminescence, 30 min; 4.7% of 11,000 active; shares compounds with mIAP inh; inhibition, % at 10 µM;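 active = inhibition of at least 40% at 10 µM in either of the two replicates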
Each line names hits and unclear results; the compound was inactive in the other large screens (follow-up assays come after a bar, where shown). Most compounds without a hit are left out; they make up all but 0.79% or so of the library.

CN(C)S(=O)(=O)c1ccc(C(=O)Nc2ccc3nc(N4CCOCC4)sc3c2)cc1	none (no result: bIAP activator, bIAP inh)
Cc1ccc(C2(O)C(=O)c3ccccc3C2=O)c(O)c1C	none (no result: bIAP activator, bIAP inh)
Cc1cc(=O)n2[nH]c(-c3ccsc3-n3c(C)ccc3C)cc2n1	mIAP inh 50 (no result: bIAP activator, bIAP inh) | mIAP inh confirm 59
Cc1csc(SC(C)c2nc3scc(-c4ccccc4)c3c(=O)[nH]2)n1 (stereo unspecified)	none (no result: bIAP activator, bIAP inh)
Cc1ccc(C)c(NC(=O)CCNS(=O)(=O)c2ccc3[nH]c(=O)oc3c2)c1	mIAP inh 70 (no result: bIAP activator, bIAP inh) | mIAP inh confirm 82
O=C(/C=C\Nc1ccc(Cl)cn1)c1ccc(Br)cc1	none
COCc1cc(=O)n2[nH]c(-c3ccsc3-n3c(C)ccc3C)cc2n1	mIAP inh 56 | mIAP inh confirm 58
Cc1ccc(N2C(=O)CSCC2=O)cc1	none
O=C(N/N=C/c1ccc([N+](=O)[O-])o1)c1cc2ccccc2o1	mIAP inh 40 (no result: bIAP activator, bIAP inh) | mIAP inh confirm 59
Cc1ccc(C(=O)Nc2nc(-c3ccco3)c(-c3ccco3)s2)o1	mIAP inh 64 (no result: bIAP activator, bIAP inh) | mIAP inh confirm 68
C[C@H](NC(=O)NCc1ccc(F)cc1)C(=O)O	none
COc1cc(/C=C/C(=O)/C=C(O)/C=C/c2ccc(O)c(OC)c2)ccc1O	mIAP inh 61 (no result: bIAP activator, hIAP activ, bIAP inh, hIAP block) | mIAP inh confirm 53
COc1ccc(CNC(=O)[C@@H](C)NC(=O)C2CCN(C(=O)[C@@H](N)CCSC)CC2)cc1	none (no result: bIAP activator, bIAP inh)
O=C(Nc1ccc2c(c1)N(Cc1ccccc1)C(=O)c1ccccc1S2)NC1CC1	mIAP act 2.7 | mIAP inh confirm inactive
CCOC1=C/C(=C/c2c(N)n3nc(CC(=O)N4CCCCC4)sc3nc2=O)C=CC1=O	none (no result: bIAP activator, bIAP inh)
Cc1ccc(S(=O)(=O)N2CCN(S(=O)(=O)N3CCCCCC3)CC2)cc1	none
Cc1ccc(NC(=O)CCNS(=O)(=O)c2ccc3[nH]c(=O)oc3c2)c(C)c1	none (no result: bIAP activator, bIAP inh)
CSc1ccc(CN2CCC(n3nccc3NC(=O)CCCc3ccccc3)CC2)cc1	mIAP act 2.7 (no result: bIAP activator, bIAP inh) | mIAP inh confirm inactive
Cc1cccc(N2CCN(S(=O)(=O)c3c(C)nc4scc(C)n4c3=O)CC2)c1C	none (no result: bIAP activator, bIAP inh)
S=C(NCCC(c1ccccc1)c1ccccc1)Nc1ccc(Cl)cc1	mIAP act 5.9 | mIAP inh confirm inactive
COc1ccccc1CNC(=O)CCNS(=O)(=O)c1ccc2[nH]c(=O)oc2c1	mIAP inh 41 (no result: bIAP activator, bIAP inh) | mIAP inh confirm 75
Cc1cc(CNC(=O)c2cccc(OC3CCN(S(=O)(=O)N(C)C)CC3)c2)on1	none (no result: bIAP activator, bIAP inh)
COCCNC(=O)C(=O)NCCN1CCNCC1	none
Cc1ccc(O)c(NC(=O)CSc2n[nH]c(-c3ccccc3)n2)c1	none (no result: bIAP activator, bIAP inh)
CC(C)(CNC(=O)COc1ccccc1Cc1ccccc1)N1CCOCC1	none
Cn1nc([N+](=O)[O-])nc1S(C)(=O)=O	mIAP inh 44 | mIAP inh confirm 59
Cc1ccccc1NC(=S)NCCC(c1ccccc1)c1ccccc1	mIAP act 3.7 | mIAP inh confirm inactive
O=C(NN1C(=O)/C(=C/C=C/c2ccco2)SC1=S)c1ccccc1O	mIAP inh 87 (no result: bIAP activator, bIAP inh) | mIAP inh confirm 93
CCOC(=O)c1c(S(=O)(=O)NCC(=O)Nc2ccc(F)cc2)c(C)n(C)c1C	none (no result: bIAP activator, bIAP inh)
c1coc(-c2nnc(-c3ccco3)nn2)c1	mIAP inh 71 (no result: bIAP activator, bIAP inh) | mIAP inh confirm 81
COc1cc2ccccc2cc1C(=O)OCc1nc2ccsc2c(=O)[nH]1	none (no result: bIAP activator, bIAP inh)
O=C(c1ccc2nc(-c3ccco3)c(-c3ccco3)nc2c1)N1CCN(c2ccccc2)CC1	none
C#CCOCCOCCOCCNc1nc(N2CCN(C(=O)CCCCCCCCCCNC(=O)[C@@H](CCSC)n3cc(CCO)nn3)CC2)nc(N2CCN(C(=O)CCCCCCCCCCNC(=O)[C@H](CCCN=C(N)N)n3cc(C[C@@H](C)CC)nn3)CC2)n1	mIAP act 7.7 (no result: bIAP activator, bIAP inh) | mIAP inh confirm inactive
COc1ccc(Cl)cc1NC(=S)NCCC(c1ccccc1)c1ccccc1	mIAP act 4 | mIAP inh confirm inactive
CC(NC(=O)c1cc(F)c(F)cc1Cl)C1CC2CCC1C2 (stereo unspecified)	none (no result: bIAP activator, bIAP inh)
Cc1ccc(NS(=O)(=O)c2ccc3[nH]c(=O)oc3c2)c(C)c1	mIAP inh 80 (no result: bIAP activator, bIAP inh) | mIAP inh confirm 85
C#CCOCCOCCOCCNc1nc(N2CCN(C(=O)CCCCCCCCCCNC(=O)[C@H](CO)n3cc(CCCSC)nn3)CC2)nc(N2CCN(C(=O)CCCCCCCCCCNC(=O)[C@H](CCCCN)n3cc(C[C@@H](C)CC)nn3)CC2)n1	mIAP act 2.3 (no result: bIAP activator, bIAP inh) | mIAP inh confirm inactive
S=c1[nH]nc(-c2n[nH]c3c2CCC3)n1/N=C/C=C/c1ccco1	mIAP inh 50 (no result: bIAP activator, bIAP inh) | mIAP inh confirm 42
O=C(NCC1CC1)Nc1ccc(Cl)cc1	none (no result: bIAP activator, bIAP inh)
Cc1nc2c(n1C1CCCCC1)C(=O)c1ccccc1C2=O	none
CCOc1ccccc1N(CC(=O)NCCc1ccccc1)C(=O)CCC(=O)Nc1ccccn1	none (no result: bIAP activator, bIAP inh)
Cc1ccc([N+](=O)[O-])cc1S(=O)(=O)NCC1COc2ccccc2O1 (stereo unspecified)	none (no result: bIAP activator, bIAP inh)
CCOC(=O)N1CCN(S(=O)(=O)c2ccc3c4c(cccc24)C(=O)N3)CC1	none (no result: bIAP activator, bIAP inh)
O=C(Nc1nccs1)c1ccc(Br)s1	none (no result: bIAP activator, bIAP inh)
O=C(COC(=O)Cc1ccccc1F)NCCNC(=O)COC(=O)Cc1ccccc1F	none (no result: bIAP activator, bIAP inh)
CCn1c(SCC(=O)NC2CC2)nnc1-c1cccc(OC)c1	none (no result: bIAP activator, bIAP inh)
O=C(CCCn1c(=S)[nH]c2ccsc2c1=O)Nc1ccc2c(c1)OCCO2	none
